Compounds with a hit are over-represented: about 0.64% of the library has one in this group of screens.
PMI act hi M6P – activators of human phosphomannose isomerase at near-saturating mannose 6-phosphate | hit rate 0.34% among 190,000 | activation factor at 20 µM | coupled PMI enzyme assay, resazurin fluorescence, 20 min; active compounds read high; 1 = untreated enzyme, 0 = substrate-free blank | AID 1216 | P34949;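 active means activation factor of 2 or more at 20 µM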
Target sequence (P34949 whole entry, looked up): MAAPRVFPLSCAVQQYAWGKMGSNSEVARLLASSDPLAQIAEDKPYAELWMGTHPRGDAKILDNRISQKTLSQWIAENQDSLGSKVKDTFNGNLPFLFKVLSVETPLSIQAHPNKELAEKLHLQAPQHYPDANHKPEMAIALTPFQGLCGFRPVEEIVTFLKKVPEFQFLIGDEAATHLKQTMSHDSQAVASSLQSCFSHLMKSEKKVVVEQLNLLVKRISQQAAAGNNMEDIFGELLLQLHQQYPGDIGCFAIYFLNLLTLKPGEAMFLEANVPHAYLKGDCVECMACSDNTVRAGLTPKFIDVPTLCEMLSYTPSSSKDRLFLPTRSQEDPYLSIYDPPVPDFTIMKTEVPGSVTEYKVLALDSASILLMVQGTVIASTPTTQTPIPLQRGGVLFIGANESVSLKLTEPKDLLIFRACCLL
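Material: human phosphomannose isomerase with PGI, G6PDH, diaphorase coupling enzymes. Quantity: 15 ng/mL PMI. Medium: HEPES pH 7.4 buffer with MgCl2 and Tween-20. Reagent: Near-saturating mannose-6-phosphate, 1.0 mM. Compound: 20 µM single dose. Times: enzyme reaction with compound 20 min at room temperature. Detection: resorufin fluorescence at Ex 544/Em 590 nm.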
PMI act – phosphomannose isomerase (human) activation | P34949 | activation factor at 20 µM | hit rate 0.005% among 190,000 | purified human PMI, coupled resazurin fluorescence, 20 min; active compounds read high; 1 = vehicle control, 0 substrate-free wells;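 active means activation factor of 2 or more at 20 µM, relative to plate controls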
TNAP inh no acc – TNAP (human) inhibition, acceptor-free conditions; P05186; hit rate 0.26% among 200,000; AID 1012; purified TNAP, CDP-star luminescence, 30 min; inhibition, % at 20 µM;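 active means tissue-nonspecific alkaline phosphatase inhibition above about 50% at 20 µM in the single-dose screen, limit read from the data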
TNAP act hi DEA – TNAP (human) activation, high acceptor | purified TNAP, CDP-star luminescence, 1 M DEA, 30 min; active compounds read high; 0 = EDTA background, 1 = DMSO-only activity | AID 1136 | activation factor at 20 µM | 200,000 tested, under 10 active;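 active means activation factor at least 2 at 20 µM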
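Dosing: 20 µM single point. System: human TNAP. Amount: TNAP 1/800 final. Incubation: 30 min, room temperature. Read-out: TNAP activation factor scaled between EDTA and DMSO control wells. Signal: luminescence from CDP-star hydrolysis. Medium: 1 M DEA, pH 9.8, Mg2+, Zn2+. Control set: EDTA negative control, DMSO positive control.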
TNAP inh hiacc – inhibitors of human TNAP at high phosphate acceptor concentration. P05186. purified TNAP, CDP-star luminescence, 1 M DEA. inhibition, % at 20 µM. hit rate 0.03% among 200,000. AID 1135;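 active means over 50% inhibition of tissue-nonspecific alkaline phosphatase at 20 µM in the single-dose screen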
Each line names hits and unclear results; the compound was inactive in the other large screens.

O=C(CSc1nc2ccccc2s1)Nc1ccc(Cl)c(C(=O)O)c1	PMI act hi M6P 2.3
COc1cc(/C=N/Nc2ccccc2)ccc1OC(=O)c1cccs1	PMI act hi M6P 2.2
O=C(CSc1n[nH]c(-c2ccccc2Br)n1)NCCN1C(=O)CSC1=O	TNAP inh no acc 84
O=C1NCCC/C1=N/Nc1ccc(F)cc1	PMI act hi M6P 2.2
O=C(N/N=C\c1cccnc1)c1cc(-c2ccc(Cl)s2)[nH]n1	TNAP inh no acc 84
O=C(Cc1ccccc1)N/N=C/c1ccc2c(c1)OCO2	none
O=C(CN1C(=O)C2CCCCC2C1=O)N1CCN(c2ccc(F)cc2)CC1 (stereo not drawn)	none
Cc1ccc(S(=O)(=O)N=Nc2c(O)[nH]c3ccccc23)cc1	PMI act hi M6P 2.4, PMI act 2.2
CCOC(=O)c1sc(NC(=O)CSc2nc(C)cc(C)n2)c(C#N)c1C	none
CC(=O)Sc1nc(-c2ccccc2)[nH]c1S(=O)(=O)c1ccc(C)cc1	PMI act hi M6P 2.2
COc1ccc(C2C=C(C34CC5CC(CC(C5)C3)C4)NC(=S)N2)cc1OC (stereo not drawn)	none
COC(=O)c1ccccc1NC(=O)CSc1n[nH]c(-c2cccnc2)n1	TNAP inh no acc 69
Cc1ccc2cc3c(N)c(C(=O)N4CCOCC4)sc3nc2c1	none
O=C(CC1NCCNC1=O)Nc1ccc([N+](=O)[O-])cc1 (stereo not drawn)	none
COc1ccc2[nH]c(=O)c(CN(C(=O)c3cccnc3)c3ccccc3OC)cc2c1	none
COC(=O)/C(=N/Nc1ccccc1C)N1CCCc2ccccc21	PMI act hi M6P 2
CSc1nncc(/C(C)=N\Nc2ccccc2C)n1	PMI act hi M6P 2.2
O=S(=O)(NCc1cccc(C(F)(F)F)c1)NCc1ccccc1F	none
NC(=S)c1cc2cc(Br)ccc2oc1=O	none
N#CC1=C(N)Oc2n[nH]c(-c3cccs3)c2C1C1C=CCCC1 (stereo not drawn)	TNAP inh no acc 54
CCCn1c(SC(C(=O)Nc2cc(C)ccc2OC)c2ccccc2)nc2ccccc2c1=O (stereo not drawn)	none
Cn1c(=S)ccc2ccccc21	PMI act hi M6P 2.3
O=C(NNC(=O)c1cc2cc(Br)ccc2oc1=O)c1ccc(O)cc1	TNAP inh no acc 82
Cc1ccc(/C=N/Nc2cccc3cccnc23)c(O)c1	PMI act hi M6P 2
Cc1ccc2nc3sc(C(=O)N4CCOCC4)c(N)c3cc2c1	PMI act hi M6P 2
CC(C)CN1C(=O)c2ccccc2C1(O)Cc1ccccc1 (stereo not drawn)	PMI act hi M6P 2
CSc1nncn1/N=C/c1ccc([N+](=O)[O-])cc1	none
N=C(N)SCc1cn2ccccc2n1	TNAP inh no acc 59
Nc1cc(=O)[nH]c(SCc2csc(-c3ccccc3)n2)n1	none
S=c1[nH]nc(-c2ccco2)n1/N=C/c1ccccn1	none
COc1cccc(C2C(C(=O)OC(C)C)=C(C)Nc3ncnn32)c1 (stereo not drawn)	none
COC(=O)c1ccc(CSc2n[nH]c(-c3ccccc3)n2)o1	TNAP inh no acc 70
CCS(=O)(=O)n1nc(-c2ccc(Cl)cc2)nc1N	none
Cc1ccc(C)c(N(CC(=O)NC2CCCC2)C(=O)c2oc(C(C)(C)C)cc2C)c1	none
Cn1c(=S)[nH]c2ccccc21	none
O=C(NNC(=O)NC1CCCCC1)NC1CCCCC1	none
O=C(N/N=C/c1ccc(O)cc1)c1cc(-c2ccc3c(c2)OCO3)n[nH]1	TNAP inh no acc 91
Cc1ccccc1N/C(=C(/C(Cl)=C(Cl)Cl)[N+](=O)[O-])n1nnc2ccccc21	PMI act hi M6P 2.2
CCCCC(CC)C(=O)Nc1cc([N+](=O)[O-])ccc1F (stereo not drawn)	none
COc1cccc(-c2noc(Cn3nc(C)c([N+](=O)[O-])c3C)n2)c1	none
COc1ccccc1N/N=C/c1c(CO)cnc(C)c1O	PMI act hi M6P 2.1
O=C(CSc1n[nH]c(-c2ccccc2Br)n1)NC(=O)NCc1ccco1	TNAP inh no acc 82
CCN(Cc1ccncc1)Cc1cn[nH]c1-c1ccc(OC)cc1F	TNAP inh no acc 55
Cc1cccc(C)c1NS(=O)(=O)c1ccc2c(c1)NC(=O)CO2	none
CSCCC(=O)Nc1nc(-c2ccccn2)cs1	PMI act hi M6P 2.2
CC1C(=O)CCN(C(C)C)C1C (stereo not drawn)	none

Assay outcomes deposited in PubChem by Sanford-Burnham Center for Chemical Genomics.
